What was measured:
HT-29 = assay: Growth inhibitory activity against human colon HT-29 cell line; assay type: functional
Method in brief: (§1)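 Cell-line screen run at NCI by published procedures. […] The mean graph midpoint is taken across all human cancer cell lines successfully tested.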

HCT-116 [1] = assay: Diameter of zone of inhibition for cell colony formation of solid tumor HCT116 at the dose of 200 ug; assay type: functional, Homo sapiens
Method in brief: (§2)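 HCT116, L1210 leukaemia and normal fibroblast cells were seeded in soft agar in separate 60 mm dishes. The compound was applied to a filter-paper disk laid on the agar. Colony-formation inhibition zones were read after 6–7 days at 37 °C and expressed in zone units (200 units = 6.5 mm; 950 = total inhibition; 0 = none). n > 2 unless otherwise indicated.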

NCI-H522 = assay: Growth inhibitory activity against human lung NCI-H522 cell line; assay type: functional; method in brief: as §1
[2] = test system: Panel (Carcinoma cell lines); assay: Mean graph mid point value for cytotoxic activity against human cancer cell lines was determined; assay type: functional; method in brief: as §1
MCF7 = assay: Growth inhibitory activity against human breast MCF-7 cell line; assay type: functional; method in brief: as §1
SW-620 = assay: Growth inhibitory activity against human colon SW620 cell line; assay type: functional; method in brief: as §1
HCT-116 [3] = assay: Growth inhibitory activity against human colon HCT116 cell line; assay type: functional; method in brief: as §1
RXF 393 = assay: Growth inhibitory activity against human renal RXF-393 cell line; assay type: functional; method in brief: as §1
HL-60 = assay: Growth inhibitory activity against human leukemia HL-60 (TB) cell line; assay type: functional; set-up: unit not given here
L1210 [4] = assay: Diameter of zone of inhibition for cell colony formation of L1210 leukemia cell lines at the dose of 200 ug; assay type: functional, Mus musculus
Method in brief: (§3)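 Soft agar disk diffusion: leukemia (L1210), solid tumor (HCT116, or colon H15) and normal fibroblast cells seeded in soft agar in separate 60 mm dishes. Compound applied to a filter paper disk (dose in μg/disk) set on the agar. Colony-formation inhibition zones read after 6–7 days at 37 °C. 200 zone units = 6.5 mm; 950 = total inhibition; a range marks partial colony shrinkage. n > 2 unless noted.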

[5] = Diameter of zone of inhibition for cell colony formation of normal fibroblast at the dose of 200 ug; Range is 0-11; assay type: functional, Homo sapiens; method in brief: as §3
L1210 [6] = assay: Diameter of zone of inhibition for cell colony formation of leukemia L1210 at the dose of 200 ug; Range is 1.3-5.85; assay type: functional, Mus musculus; method in brief: as §3
[7] = Diameter of zone of inhibition for cell colony formation of normal fibroblast at the dose of 200 ug; Range is 0-11.7; assay type: functional, Homo sapiens; method in brief: as §3
Mus musculus [8] = assay: Tumor growth delay of human HCT116 colorectal carcinoma in mice after intravenous administration at dose of 64 mg/kg; assay type: functional
Method in brief: (§4)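 Female nude mice were implanted with HCT116 tumour tissue from donor mice and randomized once tumours averaged 100 mm3. The sodium salt in saline (pH 7.4) was given by iv bolus on days 1–5 and 8–12. Tumour volumes were recorded twice weekly. TGD = T − C, the time to reach 500 mm3 taken from a fitted tumour-growth model.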

Mus musculus [9] = assay: Tumor growth delay of human HCT116 colorectal carcinoma in mice after intravenous administration at dose of 85 mg/kg; assay type: functional; method in brief: as §4
Mus musculus [10] = assay: Tumor growth delay of human HCT116 colorectal carcinoma in mice after intravenous administration at dose of 128 mg/kg; assay type: functional; method in brief: as §4
L1210 [11] = assay: Diameter of zone of inhibition for cell colony formation of leukemia L1210 at the dose of 200 ug; Range is 0-9.1; assay type: functional, Mus musculus; method in brief: as §3
[12] = Diameter of zone of inhibition for cell colony formation of normal fibroblast at the dose of 200 ug; Range is 0-16.9; assay type: functional, Homo sapiens; method in brief: as §3
HCT-116 [13] = assay: Diameter of zone of inhibition for cell colony formation of solid tumor HCT116 at the dose of 190 ug; assay type: functional, Homo sapiens; method in brief: as §3
L1210 [14] = assay: Diameter of zone of inhibition for cell colony formation of leukemia L1210 at the dose of 190 ug; Range is 0-10.4; assay type: functional, Mus musculus; method in brief: as §3
[15] = Diameter of zone of inhibition for cell colony formation of normal fibroblast at the dose of 190 ug; Range is 0-16.575; assay type: functional, Homo sapiens; method in brief: as §3
HCT-116 [16] = assay: Diameter of zone of inhibition for cell colony formation of solid tumor HCT116 at the dose of 210 ug; assay type: functional, Homo sapiens; method in brief: as §2
L1210 [17] = assay: Diameter of zone of inhibition for cell colony formation of leukemia L1210 at the dose of 210 ug; Range is 0-5.525; assay type: functional, Mus musculus; method in brief: as §3
[18] = Diameter of zone of inhibition for cell colony formation of normal fibroblast at the dose of 210 ug; Range is 0-6.5; assay type: functional, Homo sapiens; method in brief: as §3
L1210 [19] = assay: Diameter of zone of inhibition for cell colony formation of leukemia L1210 at the dose of 200 ug; Range is 0-6.5; assay type: functional, Mus musculus; method in brief: as §3
[20] = Diameter of zone of inhibition for cell colony formation of normal fibroblast at the dose of 200 ug; Range is 0-2.6; assay type: functional, Homo sapiens; method in brief: as §3
L1210 [21] = assay: Diameter of zone of inhibition for cell colony formation of leukemia L1210 at the dose of 190 ug; assay type: functional, Mus musculus; method in brief: as §3
[22] = Diameter of zone of inhibition for cell colony formation of normal fibroblast at the dose of 190 ug; Range is; assay type: functional, Homo sapiens; method in brief: as §3
L1210 [23] = assay: Diameter of zone of inhibition for cell colony formation of leukemia L1210 at the dose of 210 ug; assay type: functional, Mus musculus; method in brief: as §3
HCT-116 [24] = assay: Diameter of zone of inhibition for cell colony formation of solid tumor HCT116 at the dose of 210 ug: range is 6.5-8.125; assay type: functional, Homo sapiens; method in brief: as §2
[25] = Diameter of zone of inhibition for cell colony formation of normal fibroblast at the dose of 190 ug; Range is 0-.975; assay type: functional, Homo sapiens; method in brief: as §3
[26] = Diameter of zone of inhibition for cell colony formation of normal fibroblast at the dose of 190 ug; Range is 0-6.5; assay type: functional, Homo sapiens; method in brief: as §3
L1210 [27] = assay: Diameter of zone of inhibition for cell colony formation of leukemia L1210 at the dose of 190 ug; Range is 3.75-4.875; assay type: functional, Mus musculus; method in brief: as §3
[28] = Diameter of zone of inhibition for cell colony formation of normal fibroblast at the dose of 210 ug; Range is 0-13; assay type: functional, Homo sapiens; method in brief: as §3
L1210 [29] = assay: Diameter of zone of inhibition for cell colony formation of leukemia L1210 at the dose of 210 ug; Range is 0-11.375; assay type: functional, Mus musculus; method in brief: as §3
L1210 [30] = assay: Diameter of zone of inhibition for cell colony formation of leukemia L1210 at the dose of 200 ug; assay type: functional, Mus musculus; method in brief: as §3
[31] = Diameter of zone of inhibition for cell colony formation of normal fibroblast at the dose of 210 ug; assay type: functional, Homo sapiens; method in brief: as §3

O=C(NS(=O)(=O)c1ccc(Cl)cc1)c1ccc(Cl)cc1Cl gave a GI50 (HT-29) of 54.8 µM, an Inhibition (HCT-116 [1]) of 19.5 mm and a GI50 (NCI-H522) of 8.6 µM. It also gave an MGM [2] of 26.3, a GI50 (MCF7) of 1.5 µM and a GI50 (SW-620) of 39.6 µM. It also gave a GI50 (HCT-116 [3]) of 5.3 µM, a GI50 (RXF 393) of 11 µM and a GI50 (HL-60) of 34.7. The Inhibition (L1210 [4]) was 6.5 mm and the Inhibition [5] was 11 mm.
In the case of O=C(NS(=O)(=O)c1ccc(Cl)c(Cl)c1)c1ccc(Cl)cc1Cl, the Inhibition (HCT-116 [1]) is reported as 18.2 mm, the Inhibition (L1210 [6]) is reported as 5.85 mm and the Inhibition [7] is reported as 11.7 mm.
O=C(NS(=O)(=O)c1ccccc1)c1ccc(Cl)cc1Cl showed a GI50 (HT-29) of 52 µM, a GI50 (NCI-H522) of 18.7 µM and a Growth delay (Mus musculus [8]) of 14 days. For the same molecule, the Growth delay (Mus musculus [9]) was 15 days, the Growth delay (Mus musculus [10]) was 22 days and the MGM [2] was 33.1. For the same molecule, the GI50 (MCF7) was 18.9 µM, the GI50 (SW-620) was 8.6 µM and the GI50 (HCT-116 [3]) was 5.4 µM. It also gave a GI50 (RXF 393) of 4.3 µM and a GI50 (HL-60) of 32.9.
Work on O=C(NS(=O)(=O)c1ccc(F)cc1)c1ccc(Cl)cc1Cl yielded an Inhibition (HCT-116 [1]) of 28.6 mm, an Inhibition (L1210 [11]) of 9.1 mm and an Inhibition [12] of 16.9 mm.
For Cc1ccc(S(=O)(=O)NC(=O)c2ccc(Cl)cc2Cl)cc1, the Inhibition (HCT-116 [13]) was 27.3 mm, the Inhibition (L1210 [14]) was 10.4 mm and the Inhibition [15] was 16.57 mm.
Molecule O=C(NS(=O)(=O)c1cc(Cl)cc(Cl)c1)c1ccc(Cl)cc1Cl has an Inhibition (HCT-116 [16]) of 12.35 mm, an Inhibition (L1210 [17]) of 5.52 mm and an Inhibition [18] of 6.5 mm.
For COC(=O)c1ccc(S(=O)(=O)NC(=O)c2ccc(Cl)cc2Cl)cc1, the Inhibition (HCT-116 [1]) was 21.12 mm, the Inhibition (L1210 [19]) was 6.5 mm and the Inhibition [20] was 2.6 mm.
O=C(NS(=O)(=O)c1ccc([N+](=O)[O-])cc1)c1ccc(Cl)cc1Cl gave an Inhibition (L1210 [21]) of 3.57 mm, an Inhibition (HCT-116 [13]) of 17.55 mm and an Inhibition [22] of 10.07 mm.
Cc1cccc(S(=O)(=O)NC(=O)c2ccc(Cl)cc2Cl)c1 showed an Inhibition (L1210 [23]) of 6.5 mm, an Inhibition (HCT-116 [24]) of 8.12 mm and an Inhibition [18] of 6.5 mm.
With O=C(NS(=O)(=O)c1ccc(Cl)cc1)c1cccc(Br)c1 the Inhibition (L1210 [21]) was 6.82 mm, the Inhibition (HCT-116 [13]) was 10.4 mm and the Inhibition [25] was 0.97 mm.
With O=C(NS(=O)(=O)c1cccc(Cl)c1)c1ccc(Cl)cc1Cl the Inhibition (HCT-116 [13]) was 16.73 mm, the Inhibition [26] was 6.5 mm and the Inhibition (L1210 [27]) was 4.87 mm.
With CN(C)c1ccc(S(=O)(=O)NC(=O)c2ccc(Cl)cc2Cl)cc1 the Inhibition (HCT-116 [16]) was 28.75 mm, the Inhibition [28] was 13 mm and the Inhibition (L1210 [29]) was 11.37 mm.
O=C(NS(=O)(=O)c1ccc(Cl)cc1)c1ccc(C(F)(F)F)cc1C(F)(F)F showed an Inhibition (L1210 [30]) of 0 mm, an Inhibition (HCT-116 [1]) of 16.9 mm and an Inhibition [7] of 11.7 mm.
Work on O=C(NS(=O)(=O)c1ccccc1Cl)c1ccc(Cl)cc1Cl yielded an Inhibition (L1210 [23]) of 0 mm, an Inhibition [31] of 0 mm and an Inhibition (HCT-116 [16]) of 0 mm.

Reference: ChEMBL document CHEMBL1138791, “Acyl sulfonamide anti-proliferatives: benzene substituent structure-activity relationships for a novel class of antitumor agents” (J Med Chem, 2004)
